Measurements published in ChEMBL document CHEMBL1811814, “Synthesis and evaluation of indole, pyrazole, chromone and pyrimidine based conjugates for tumor growth inhibitory activities--development of highly efficacious cytotoxic agents” (Eur J Med Chem, 2010).

Tests used:
Format in all cases: functional
Parameters in all cases: scale not given: the % may be the effect or the level left
MDA-MB-435 = experiment: Growth inhibition of human MDA-MB-435 cells assessed tumor cell growth at 10^-5 M
Summary of the method: (§1)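 NCI 60-human-tumor-cell-line panel screen. Each compound was tested at a single concentration of 10^-5 M, and percent growth of tumor cells was recorded for each cell line. Growth inhibition was expressed from these percent-growth values.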

NCI/ADR-RES = experiment: Growth inhibition of human NCI/ADR-RES cells assessed tumor cell growth at 10^-5 M; summary of the method: as §1
KM12 = experiment: Growth inhibition of human KM12 cells assessed tumor cell growth at 10^-5 M; summary of the method: as §1
PC-3 = experiment: Growth inhibition of human PC3 cells assessed tumor cell growth at 10^-5 M; summary of the method: as §1
OVCAR-8 = experiment: Growth inhibition of human OVCAR8 cells assessed tumor cell growth at 10^-5 M; summary of the method: as §1
NCI-H322M = experiment: Growth inhibition of human NCI-H322M cells assessed tumor cell growth at 10^-5 M; summary of the method: as §1
ACHN = experiment: Growth inhibition of human ACHN cells assessed tumor cell growth at 10^-5 M; summary of the method: as §1
A549 = experiment: Growth inhibition of human A549 cells assessed tumor cell growth at 10^-5 M; summary of the method: as §1
MDA-MB-231 = experiment: Growth inhibition of human MDA-MB-231 cells assessed tumor cell growth at 10^-5 M; summary of the method: as §1
LOX IMVI = experiment: Growth inhibition of human LOXIMVI cells assessed tumor cell growth at 10^-5 M; summary of the method: as §1
HCT-116 = experiment: Growth inhibition of human HCT116 cells assessed tumor cell growth at 10^-5 M; summary of the method: as §1
HL-60(TB) = experiment: Growth inhibition of human HL-60(TB) cells assessed tumor cell growth at 10^-5 M
Summary of the method: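 HL-60(TB), part of the 60-line panel, tested at a single concentration of 10^-5 M. The read-out is percent tumor cell growth relative to untreated growth.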

[1] = Growth inhibition of human […] cells assessed tumor cell growth at 10^-5 M; summary of the method: as §1
UO-31 = experiment: Growth inhibition of human UO31 cells assessed tumor cell growth at 10^-5 M
Summary of the method: (§2)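 Single-dose screen at 10^-5 M across the 60 human tumor cell line panel, run to NCI standards. The value is the percent growth of each cell line in the presence of compound. Compounds active at this dose moved on to five-concentration testing (10^-4 to 10^-8 M).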

SR = experiment: Growth inhibition of human SR cells assessed tumor cell growth at 10^-5 M; summary of the method: as §2
HCC 2998 = experiment: Growth inhibition of human HCC2998 cells assessed tumor cell growth at 10^-5 M; summary of the method: as §1
OVCAR-3 = experiment: Growth inhibition of human OVCAR3 cells assessed tumor cell growth at 10^-5 M; summary of the method: as §1
SN12C = experiment: Growth inhibition of human SN12C cells assessed tumor cell growth at 10^-5 M; summary of the method: as §1
Malme-3M = experiment: Growth inhibition of human MALME-3M cells assessed tumor cell growth at 10^-5 M; summary of the method: as §1
UACC-257 = experiment: Growth inhibition of human UACC257 cells assessed tumor cell growth at 10^-5 M; summary of the method: as §2
HCT-15 = experiment: Growth inhibition of human HCT15 cells assessed tumor cell growth at 10^-5 M; summary of the method: as §1
CAKI-1 = experiment: Growth inhibition of human Caki1 cells assessed tumor cell growth at 10^-5 M; summary of the method: as §1
SNB-75 = experiment: Growth inhibition of human SNB75 cells assessed tumor cell growth at 10^-5 M; summary of the method: as §2
IGROV-1 = experiment: Growth inhibition of human IGROV1 cells assessed tumor cell growth at 10^-5 M; summary of the method: as §1
K562 = experiment: Growth inhibition of human K562 cells assessed tumor cell growth at 10^-5 M; summary of the method: as §1
SW-620 = experiment: Growth inhibition of human SW620 cells assessed tumor cell growth at 10^-5 M; summary of the method: as §2
BT-549 = experiment: Growth inhibition of human BT549 cells assessed tumor cell growth at 10^-5 M; summary of the method: as §1
SK-MEL-2 = experiment: Growth inhibition of human SK-MEL-2 cells assessed tumor cell growth at 10^-5 M; summary of the method: as §1
SK-MEL-28 = experiment: Growth inhibition of human SK-MEL-28 cells assessed tumor cell growth at 10^-5 M; summary of the method: as §1
HOP-92 = experiment: Growth inhibition of human HOP92 cells assessed tumor cell growth at 10^-5 M; summary of the method: as §1
786-0 = experiment: Growth inhibition of human 786-0 cells assessed tumor cell growth at 10^-5 M; summary of the method: as §1
M14 = experiment: Growth inhibition of human M14 cells assessed tumor cell growth at 10^-5 M; summary of the method: as §1
DU-145 = experiment: Growth inhibition of human DU145 cells assessed tumor cell growth at 10^-5 M; summary of the method: as §1
SF-268 = experiment: Growth inhibition of human SF268 cells assessed tumor cell growth at 10^-5 M; summary of the method: as §1
[2] = Growth inhibition of human Hs 578T cells assessed tumor cell growth at 10^-5 M; summary of the method: as §1
OVCAR-5 = experiment: Growth inhibition of human OVCAR5 cells assessed tumor cell growth at 10^-5 M; summary of the method: as §1
MDA-MB-468 = experiment: Growth inhibition of human MDA-MB-468 cells assessed tumor cell growth at 10^-5 M; summary of the method: as §1
MOLT-4 = experiment: Growth inhibition of human MOLT4 cells assessed tumor cell growth at 10^-5 M; summary of the method: as §1
RXF 393 = experiment: Growth inhibition of human RXF393 cells assessed tumor cell growth at 10^-5 M; summary of the method: as §1
EKVX = experiment: Growth inhibition of human EKVX cells assessed tumor cell growth at 10^-5 M; summary of the method: as §1
CCRF-CEM = experiment: Growth inhibition of human CCRF-CEM cells assessed tumor cell growth at 10^-5 M; summary of the method: as §1
NCI-H23 = experiment: Growth inhibition of human NCI-H23 cells assessed tumor cell growth at 10^-5 M; summary of the method: as §1
A498 = experiment: Growth inhibition of human A498 cells assessed tumor cell growth at 10^-5 M; summary of the method: as §1
HOP-62 = experiment: Growth inhibition of human HOP62 cells assessed tumor cell growth at 10^-5 M; summary of the method: as §1
NCI-H226 = experiment: Growth inhibition of human NCI-H226 cells assessed tumor cell growth at 10^-5 M; summary of the method: as §1
OVCAR-4 = experiment: Growth inhibition of human OVCAR4 cells assessed tumor cell growth at 10^-5 M; summary of the method: as §1
HT-29 = experiment: Growth inhibition of human HT-29 cells assessed tumor cell growth at 10^-5 M; summary of the method: as §1
UACC-62 = experiment: Growth inhibition of human UACC62 cells assessed tumor cell growth at 10^-5 M; summary of the method: as §2
U-251 = experiment: Growth inhibition of human U251 cells assessed tumor cell growth at 10^-5 M; summary of the method: as §2
MCF7 = experiment: Growth inhibition of human MCF7 cells assessed tumor cell growth at 10^-5 M; summary of the method: as §1
NCI-H460 = experiment: Growth inhibition of human NCI-H460 cells assessed tumor cell growth at 10^-5 M; summary of the method: as §1
SK-MEL-5 = experiment: Growth inhibition of human SK-MEL-5 cells assessed tumor cell growth at 10^-5 M; summary of the method: as §1
SNB-19 = experiment: Growth inhibition of human SNB19 cells assessed tumor cell growth at 10^-5 M; summary of the method: as §2
COLO 205 = experiment: Growth inhibition of human COLO205 cells assessed tumor cell growth at 10^-5 M; summary of the method: as §1
T47D = experiment: Growth inhibition of human T47D cells assessed tumor cell growth at 10^-5 M; summary of the method: as §2
SF-295 = experiment: Growth inhibition of human SF295 cells assessed tumor cell growth at 10^-5 M; summary of the method: as §1
SF-539 = experiment: Growth inhibition of human SF539 cells assessed tumor cell growth at 10^-5 M; summary of the method: as §1
SK-OV-3 = experiment: Growth inhibition of human SKOV3 cells assessed tumor cell growth at 10^-5 M; summary of the method: as §1

## CN1C(=O)C(=Cc2coc3ccccc3c2=O)C(=O)N(C)C1=O
MDA-MB-435
  Activity: 104.58%
NCI/ADR-RES
  Activity: 85.24%
KM12
  Activity: 109.04%
PC-3
  Activity: 94.7%
OVCAR-8
  Activity: 86.75%
NCI-H322M
  Activity: 115.86%
ACHN
  Activity: 93.31%
A549
  Activity: 104.96%
MDA-MB-231
  Activity: 96.45%
LOX IMVI
  Activity: 89.46%
HCT-116
  Activity: 85.46%
HL-60(TB)
  Activity: 92.68%
[1]
  Activity: 62.63%
UO-31
  Activity: 67.73%
SR
  Activity: 72.89%
HCC 2998
  Activity: 99.12%
OVCAR-3
  Activity: 103.79%
SN12C
  Activity: 88.79%
Malme-3M
  Activity: 137.21%
UACC-257
  Activity: 94.47%
HCT-15
  Activity: 82.74%
CAKI-1
  Activity: 105.77%
SNB-75
  Activity: 85.44%
IGROV-1
  Activity: 95.15%
K562
  Activity: 105.28%
SW-620
  Activity: 102.73%
BT-549
  Activity: 87.93%
SK-MEL-2
  Activity: 95.42%
SK-MEL-28
  Activity: 108.31%
HOP-92
  Activity: 87.53%
786-0
  Activity: 95.26%
M14
  Activity: 90.53%
DU-145
  Activity: 106.58%
SF-268
  Activity: 98.13%
[2]
  Activity: 96.44%
OVCAR-5
  Activity: 92.09%
MDA-MB-468
  Activity: 104.25%
MOLT-4
  Activity: 81.25%
RXF 393
  Activity: 91.99%
EKVX
  Activity: 98.76%
CCRF-CEM
  Activity: 97.29%
NCI-H23
  Activity: 84.27%
A498
  Activity: 120.85%
HOP-62
  Activity: 84.39%
NCI-H226
  Activity: 87.83%
OVCAR-4
  Activity: 97.92%
HT-29
  Activity: 112.32%
UACC-62
  Activity: 87.77%
U-251
  Activity: 93.36%

## CC1=NN(c2cccc(Cl)c2)C(=O)/C1=C\c1coc2ccccc2c1=O
MDA-MB-435
  Activity: 110.64%
NCI/ADR-RES
  Activity: 87.3%
KM12
  Activity: 113.31%
PC-3
  Activity: 108.19%
MCF7
  Activity: 86.4%
OVCAR-8
  Activity: 99.11%
NCI-H460
  Activity: 112.85%
SK-MEL-5
  Activity: 109.62%
NCI-H322M
  Activity: 121.02%
ACHN
  Activity: 96.23%
A549
  Activity: 102.67%
MDA-MB-231
  Activity: 98.59%
LOX IMVI
  Activity: 92.97%
HCT-116
  Activity: 106.06%
HL-60(TB)
  Activity: 106.16%
SNB-19
  Activity: 102.59%
[1]
  Activity: 72.35%
UO-31
  Activity: 82.13%
SR
  Activity: 96.27%
HCC 2998
  Activity: 94.86%
OVCAR-3
  Activity: 123.01%
SN12C
  Activity: 100.25%
Malme-3M
  Activity: 107.7%
UACC-257
  Activity: 98.36%
COLO 205
  Activity: 138.42%
HCT-15
  Activity: 92.73%
CAKI-1
  Activity: 96.64%
SNB-75
  Activity: 94.9%
IGROV-1
  Activity: 105.92%
K562
  Activity: 109.12%
SW-620
  Activity: 98.74%
BT-549
  Activity: 98.21%
SK-MEL-2
  Activity: 96.49%
SK-MEL-28
  Activity: 109.94%
T47D
  Activity: 92.99%
HOP-92
  Activity: 91.19%
786-0
  Activity: 77.33%
M14
  Activity: 63.48%
DU-145
  Activity: 115.23%
SF-268
  Activity: 101.34%
[2]
  Activity: 96.45%
OVCAR-5
  Activity: 93.56%
MDA-MB-468
  Activity: 106.03%
SF-295
  Activity: 127.24%
MOLT-4
  Activity: 102.14%
RXF 393
  Activity: 96.69%
EKVX
  Activity: 110.36%
SF-539
  Activity: 95.06%
CCRF-CEM
  Activity: 97.52%
NCI-H23
  Activity: 88.35%
A498
  Activity: 114.05%
HOP-62
  Activity: 110.49%
NCI-H226
  Activity: 93.17%
OVCAR-4
  Activity: 99.9%
SK-OV-3
  Activity: 103.95%
HT-29
  Activity: 114.92%
UACC-62
  Activity: 92.44%
U-251
  Activity: 97.41%
